In ChEMBL document CHEMBL2163314, “Potent aminocyclitol glucocerebrosidase inhibitors are subnanomolar pharmacological chaperones for treating gaucher disease” (J Med Chem, 2012):
Activity calls are given as the source filed them. No cut-off for these calls is given here.

Molecular target: T1, Non-lysosomal glucosylceramidase (Mus musculus) (UniProt Q69ZF3)
T1 sequence (whole entry): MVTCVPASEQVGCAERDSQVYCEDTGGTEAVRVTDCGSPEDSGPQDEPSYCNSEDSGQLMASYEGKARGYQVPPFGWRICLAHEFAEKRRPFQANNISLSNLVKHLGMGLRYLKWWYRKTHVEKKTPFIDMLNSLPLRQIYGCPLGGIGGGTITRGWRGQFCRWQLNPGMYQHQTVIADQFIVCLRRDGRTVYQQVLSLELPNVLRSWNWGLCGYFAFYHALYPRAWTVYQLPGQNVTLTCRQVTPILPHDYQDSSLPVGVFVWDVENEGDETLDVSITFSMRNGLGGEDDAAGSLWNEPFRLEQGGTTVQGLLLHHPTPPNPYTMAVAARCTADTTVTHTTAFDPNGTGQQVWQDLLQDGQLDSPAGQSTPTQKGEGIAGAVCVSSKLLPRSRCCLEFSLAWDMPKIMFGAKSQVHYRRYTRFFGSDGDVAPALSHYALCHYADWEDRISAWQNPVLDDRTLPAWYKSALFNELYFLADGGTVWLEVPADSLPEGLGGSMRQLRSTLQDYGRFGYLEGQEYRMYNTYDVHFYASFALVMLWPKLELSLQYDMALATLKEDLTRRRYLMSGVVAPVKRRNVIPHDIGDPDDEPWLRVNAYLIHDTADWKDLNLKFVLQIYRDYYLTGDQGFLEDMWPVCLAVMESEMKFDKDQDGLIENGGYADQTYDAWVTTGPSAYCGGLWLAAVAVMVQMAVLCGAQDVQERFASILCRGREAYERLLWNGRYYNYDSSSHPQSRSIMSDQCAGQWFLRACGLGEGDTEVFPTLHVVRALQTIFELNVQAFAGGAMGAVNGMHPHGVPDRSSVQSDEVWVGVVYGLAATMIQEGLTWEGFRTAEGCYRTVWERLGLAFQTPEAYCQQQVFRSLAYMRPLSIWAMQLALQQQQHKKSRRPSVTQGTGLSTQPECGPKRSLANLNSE
Experiment: Inhibition of GBA2 activity in mouse tissue homogenate at 50 uM
In short: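 Mouse tissue homogenates were used to separate nonlysosomal GBA2 from lysosomal GCase β-glucosidase activity. Compounds were screened at 50 and 5 μM with 3 mM substrate. Two independent experiments, each run in duplicate.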

## CCCCCCCCCN1C[C@H](O)[C@@H](O)[C@H](O)[C@H]1CO
  inhibition: Active
